Screens: PubChem BioAssay, several laboratories
In the library only some 1.5% were active in any assay of this set; here they are far more common.
PPC-1+TRAIL kill = compounds killing PPC-1 cancer cells with TRAIL present (potentiator screen, no TRAIL-free arm); PPC-1 cells + TRAIL, ATPLite viability luminescence; cell killing (% activity), % at 4 µM or 5 µM; hit rate 0.41% among 220,000; AID 1443;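 active = cell killing above 50% in the first pass at 4 µM, then a duplicate retest at 5 µM averaging 50% or more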
H9c2 TAG inh = triacylglycerol accumulation inhibition; H9c2 cells, Nile Red lipid (TAG) fluorescence; cells loaded with 200 µM oleic acid; inhibition, % at 12.5 µM; hit rate 0.66% among 230,000; AID 651582;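 active = pattern-corrected inhibition of lipid staining of at least 50% with the nuclear-stain viability signal not falling by more than 50%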
STAT1 inh = STAT1 signaling inhibition | NIH 3T3 STAT1-luciferase reporter, IFN-gamma, luminescence | inhibition, % at 5.5 µM | hit rate 0.35% among 200,000 | AID 920;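 active = inhibition above a set limit, the mean inhibition across all tested compounds plus 3 SD, cut at about 34% in these data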
Hep lipid drop = hepatic lipid droplet formation modulation. AML12 mouse hepatocytes, oleate lipid droplets, BODIPY imaging. inhibition, % at 6.5 µM. hit rate 0.4% among 240,000;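 active = lipid droplet intensity inhibited by at least 50%, with more than 500 cells counted; inconclusive = wells with under 300 cells, treated as cytotoxic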
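Assay system: AML12 mouse liver cells | Compound: 6.5 µM single-point dosing | Schedule: Overnight exposure | Technique: Fluorescence imaging, 20x objective, two fields per well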
Platelet DG rel = modulates dense granule release in human platelets; human platelet-rich plasma, SFLLRN dense granule ATP release, luminescence; AID 1663; inhibition, %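 (compounds screened at 7.5 µM in platelet-rich plasma)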; hit rate 0.22% among 300,000;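 active = mean replicate score, as percent of positive control, at or above 50; inconclusive = mean below 50 but at least one replicate at or above 50; inactive = mean and every replicate below 50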
STAT3 inh = inhibitors of IL-6 induced STAT3 signaling; U3A cells, IL-6 STAT3-luciferase reporter, luminescence; host cell line lacks STAT1; inhibition, % at 5.5 µM; hit rate 0.89% among 190,000;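 active = inhibition above the mean inhibition across all screened compounds plus 3 SD, cut at about 44% in these data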
A number is an active result; 0 = inactive; ? = inconclusive; - = no result shown.

SMILES | PPC-1+TRAIL kill | H9c2 TAG inh | STAT1 inh | Hep lipid drop | Platelet DG rel | STAT3 inh
CS(=O)(=O)c1ncc(Cl)c(C(=O)Nc2ccc3ccccc3c2)n1 | 0 | 0 | 0 | 0 | 79 | 0
Cc1c(C)c2ccc(OCC(=O)Nc3ccccn3)c(C)c2oc1=O | - | - | - | 0 | 52 | -
COc1ccc(CCNC(=O)COC(=O)/C=C/c2ccc(OCC#N)c(OC)c2)cc1OC | 0 | - | 0 | 0 | 0 | 0
CCOc1ccc(NC(=O)CCN2CCN(S(=O)(=O)c3cc(Cl)ccc3OC)CC2)cc1 | 0 | 0 | 0 | 0 | 0 | 0
Cc1ccc(C2CC(c3ccccc3OC(F)F)Nc3ncnn32)cc1 (stereo unspecified) | 0 | 0 | 0 | 0 | 51 | 0
COc1cc2c(cc1OC)-c1cc(Nc3ccc(C)cc3)nc(=O)n1CC2 | - | - | - | 0 | 113 | -
CC(C)n1c(CNC(=O)c2ccccc2F)nnc1SCC(=O)NC1CCCCC1 | - | 0 | - | - | - | -
COc1ccc(NC(=O)C2(C)Cc3c(-c4ccc5c(c4)OCO5)ccnc3O2)cc1OC (stereo unspecified) | - | 0 | - | - | - | -
O=C(COc1ccc(Cl)cc1Cl)Nc1ccccn1 | 0 | - | 89 | 0 | - | 111
COc1cccc(/C=N/Nc2ccc(S(=O)(=O)O)cc2)c1O | 0 | - | 0 | - | 56 | 0
Cc1ccc(-c2nc3sc(C(N)=O)c(N)c3c3c2CCCC3)cc1 | 55 | - | 0 | 0 | 0 | 0
O=C(C#Cc1ccccc1)c1ccccc1 | - | 64 | - | - | - | -
N=c1n(CCN2CCOCC2)c2ccccc2n1CC(=O)c1ccc(Cl)c(Cl)c1 | 0 | 0 | 0 | - | 0 | 0
Cc1ccc2nc(NCc3ccccc3)[nH]c2c1 | 0 | 60 | 0 | - | 0 | 0
CN(C)CC(CCC(CN(C)C)C(=O)c1ccccc1)C(=O)c1ccccc1 (stereo unspecified) | 52 | 0 | - | 0 | 0 | -
COc1ccc(C(C)(NC(C)=O)c2nc(-c3ccncc3)cs2)cc1 (stereo unspecified) | - | 0 | - | - | - | -
CCC(C(=O)NCc1ccc(C)o1)n1nc(C)c2c(C)n(-c3ccccc3)nc2c1=O (stereo unspecified) | - | - | - | 0 | 0 | -
Cc1ccc(OCC(=O)Nc2ccc3c(c2)C(=O)NC3=O)cc1 | - | 0 | - | 0 | 0 | -
CC1(C)CC(=O)C=C(c2cccc(OC(=O)c3ccc(Br)cc3)c2)C1=O | - | 0 | - | - | - | -
COc1ccc(C(=O)Nc2ccccc2C(=O)Nc2cccnc2)cc1 | - | - | - | 0 | 64 | -
CCN(CC)CCNC(CC(=O)Nc1ccc(Cl)cc1Cl)C(=O)O (stereo unspecified) | 0 | 0 | 0 | 63 | 0 | 0
CC(C)CCCCCCCCCCCCC(=O)NCC(=O)NC1C(C)OC(Nc2ncnc3nc[nH]c23)C(O)C1O (stereo unspecified) | - | 71.6 | - | - | - | -
CCOc1ccccc1NC(=O)CSc1nc2ccccc2nc1N1CCCC1 | - | 0 | - | 0 | 0 | -
O=C1CCC(=O)N1c1ccc(-c2nc3ccccc3s2)cc1 | 0 | - | 68 | 0 | 0 | 86
Cc1ccc(-n2c(C)cc(/C=c3/sc4nc5ccccc5n4c3=O)c2C)cc1 | 0 | - | 43 | 0 | 61 | 63
SMILES | PPC-1+TRAIL kill | H9c2 TAG inh | STAT1 inh | Hep lipid drop | Platelet DG rel | STAT3 inh
CN(C(=O)c1cc(S(=O)(=O)N2CCc3ccccc32)cn1C)C1CCCCC1 | - | 0 | - | 0 | 58 | -
CSc1nc(N)c(C#N)c(-c2ccc(Cl)cc2)c1C#N | 0 | 0 | 0 | - | 0 | 0
Cc1cccc(C(=O)N[C@H](C(=O)Nc2ccc3c(c2)OCO3)C(C)C)c1 | - | 0 | - | - | - | -
CCCS(=O)(=O)NC(=O)C1(C)CCN(C(=O)c2cc(C(C)(C)C)nn2C)C1 (stereo unspecified) | - | 0 | - | - | - | -
Clc1ccc(-c2nc3ccccn3c2CN2CCCCC2)cc1 | 0 | - | 0 | 0 | 0 | 46
Cc1ccc(S(=O)(=O)NCCC(=O)OCC(=O)NC(=O)c2cccn2C)cc1 | 0 | 0 | - | 0 | 61 | -
Cn1c(=O)c2c(nc(NCc3ccco3)n2C/C=C/c2ccccc2)n(C)c1=O | 0 | - | - | - | 74.0 | -
Cc1ccccc1Nc1ncc(C#N)c(N)n1 | 0 | 0 | - | 0 | 0 | -
COCCNC(=O)/C(C#N)=C/c1ccc(O)cc1 | 0 | 0 | - | 0 | 86 | -
NC(=Nc1ccccc1)N(c1ccccc1)c1ccccc1 | - | 0 | - | - | - | -
CCOC(=O)c1c(N2CCCCC2)c2ccccc2[nH]c1=O | 0 | 0 | 0 | 0 | 70 | 0
COc1ccc(NC(=O)C2(N(CC(C)C)C(=O)Cn3nnnc3N)CCCCC2)cc1 | 56 | 0 | 0 | 0 | - | 0
COCCNC(=O)/C(C#N)=C/c1cccc(/C=C(\C#N)C(=O)NCCOC)c1 | 0 | - | 0 | 0 | 0 | 0
Cc1ccccc1NC(=S)c1ccc2ccccc2n1 | - | - | - | 0 | 54 | -
Cc1csc(NC(=O)Cc2ccc(Br)cc2)n1 | - | 0 | - | 0 | 0 | -
Cc1ccc(NC(=O)C2(N(CC(C)C)C(=O)Cn3nnnc3N)CCCCC2)cc1 | 0 | 0 | 0 | 0 | 0 | 0
CN1CCN(c2cc3c(c4c2[nH]c2ccccc24)C(=O)CC(C)(C)C3)CC1 | 0 | 54 | 0 | - | 0 | 0
CC(C)c1ccc(-c2cc(C(=O)NN3CCN(C)CC3)c3ccccc3n2)cc1 | 66 | - | 0 | 0 | 54 | 0
CC(C)c1ccc(/C=N/Nc2cc(N3CCOCC3)nc(N3CCOCC3)n2)cc1 | 0 | - | 0 | 0 | - | 0
COc1cccc(CN2CCC2(C)C(=O)Nc2ccc3c(c2)CCN3C(C)=O)c1F (stereo unspecified) | - | 0 | - | - | - | -
Oc1c(C(c2cccs2)N2CCOCC2)sc2ncnn12 (stereo unspecified) | 0 | 0 | 0 | - | 55 | 0
CCOc1ccc(/C=N/Nc2ccc(C(F)(F)F)cc2[N+](=O)[O-])cc1O | 0 | - | 0 | 74 | 0 | 0
O=C(O)C(=Cc1ccc([N+](=O)[O-])cc1)c1cccc(Cl)c1 | - | 0 | - | - | - | -
CCOC(=O)Cc1csc(NC(=O)c2cc3c(s2)CCCC3)n1 | 0 | - | 0 | 0 | 0 | 0
CCN1/C(=C/C(C)=C/c2sc3ccccc3[n+]2CC)Sc2ccccc21 | 0 | 0 | 45 | 0 | 0 | 96
SMILES | PPC-1+TRAIL kill | H9c2 TAG inh | STAT1 inh | Hep lipid drop | Platelet DG rel | STAT3 inh
CCOC(=O)c1c(C)[nH]c(-c2csc(C)n2)c1C | 0 | 0 | 0 | 0 | 0 | 0
Cc1nc(N/N=C/c2ccccn2)sc1C | 70 | - | 80 | 0 | - | 89
Cc1ccc(S(=O)(=O)Cc2ccc(C(=O)N3CCN(c4cccc(C)c4C)CC3)o2)cc1 | - | 0 | - | 0 | 94 | -
CCOc1ccccc1NC(=O)c1cnc2n(c1=O)CCS2 | 0 | 0 | 0 | - | 0 | 0
CCc1c(C#N)c(SCCC(=O)Nc2ccc(F)cc2)nc2c1C(=O)CC(C)(C)C2 | 0 | - | 0 | 0 | 0 | 0
O=C(NCc1ccccc1)c1cc(C2CCCCN2C(=O)c2ccccc2)on1 (stereo unspecified) | - | 0 | - | - | - | -
Cc1ccc(CNc2nc3cc(-c4ccccc4)sc3c(=O)n2C)c(C)c1 | - | 0 | - | - | - | -
O=c1c2c3c(sc2nc2n1N=C(c1cccs1)CS2)CCCC3 | 78 | - | 0 | - | 0 | 0
CCn1c(Cc2cccn2C)nnc1SCC(=O)c1ccc(C)cc1 | 0 | 0 | 0 | - | 58.4 | 0
Cc1ccc(S(=O)(=O)NCC(=O)OCC(=O)NC(=O)c2cccn2C)cc1 | 0 | - | 0 | 0 | 0 | 0
Cc1cc(NC(=O)CSCC(=O)Nc2cc(C(F)(F)F)ccc2N2CCCC2)no1 | - | 0 | - | - | 0 | -
COc1cc(CN2C[C@@H](CO)O[C@@H](n3cnc4c(NCCN(C)C)ncnc43)C2)cc(OC)c1OC | - | 0 | - | - | - | -
CCOc1ccc(CCNC(=O)COC(=O)Cn2cnc3ccccc3c2=O)cc1OCC | 0 | 0 | 0 | 0 | 0 | 0
